Activity and TGI data for one compound are collected here from ChEMBL document CHEMBL4229344 (Eur J Med Chem, 2018).

Data set [1] has as its system Tyrosine-protein kinase ABL1 (Homo sapiens), P00519 [Q252H]. As to the kind of experiment: Binding affinity to human phosphorylated ABL1 Q252H mutant expressed in mammalian expression system assessed as residual binding level at 1 uM by Kinomescan method relative to control. The essentials: (§1)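 Single-concentration (1 μM) competition-binding screen run by KINOMEscan against a panel of 468 purified kinases and mutants. The read-out is the relative binding activity of the test compound to each kinase.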

Data set [2] concerns Tyrosine-protein kinase ABL1 (Homo sapiens), P00519 [Y253F]. As to the kind of experiment: Binding affinity to human phosphorylated ABL1 Y253F mutant (S229 to K512 residues) expressed in mammalian expression system assessed as residual binding level at 1 uM by Kinomescan method relative to control. A digest of the protocol: as §1
Data set [3] concerns the target Tyrosine-protein kinase ABL1 (Homo sapiens, UniProt P00519). Nature of the data set: Binding affinity to wild-type human phosphorylated ABL1 (S229 to K512 residues) expressed in mammalian expression system assessed as residual binding level at 1 uM by Kinomescan method relative to control.
The test system of data set [4] is ALK tyrosine kinase receptor (Homo sapiens), Q9UM73 [C1156Y]. As to the kind of experiment: Binding affinity to wild-type human partial length ALK C1156Y mutant (I1088 to E1409 residues) expressed in mammalian expression system assessed as residual binding level at 1 uM by Kinomescan method relative to control. The essentials: (§2)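 Single-concentration KINOMEscan (DiscoverX) binding screen at 1 μM against a panel of 468 purified kinases and mutants. The read-out is binding relative to control.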
ALK tyrosine kinase receptor (Homo sapiens), Q9UM73 [C1156Y], sequence (Q9UM73 whole entry C1156Y, looked up, the tested form may be a part): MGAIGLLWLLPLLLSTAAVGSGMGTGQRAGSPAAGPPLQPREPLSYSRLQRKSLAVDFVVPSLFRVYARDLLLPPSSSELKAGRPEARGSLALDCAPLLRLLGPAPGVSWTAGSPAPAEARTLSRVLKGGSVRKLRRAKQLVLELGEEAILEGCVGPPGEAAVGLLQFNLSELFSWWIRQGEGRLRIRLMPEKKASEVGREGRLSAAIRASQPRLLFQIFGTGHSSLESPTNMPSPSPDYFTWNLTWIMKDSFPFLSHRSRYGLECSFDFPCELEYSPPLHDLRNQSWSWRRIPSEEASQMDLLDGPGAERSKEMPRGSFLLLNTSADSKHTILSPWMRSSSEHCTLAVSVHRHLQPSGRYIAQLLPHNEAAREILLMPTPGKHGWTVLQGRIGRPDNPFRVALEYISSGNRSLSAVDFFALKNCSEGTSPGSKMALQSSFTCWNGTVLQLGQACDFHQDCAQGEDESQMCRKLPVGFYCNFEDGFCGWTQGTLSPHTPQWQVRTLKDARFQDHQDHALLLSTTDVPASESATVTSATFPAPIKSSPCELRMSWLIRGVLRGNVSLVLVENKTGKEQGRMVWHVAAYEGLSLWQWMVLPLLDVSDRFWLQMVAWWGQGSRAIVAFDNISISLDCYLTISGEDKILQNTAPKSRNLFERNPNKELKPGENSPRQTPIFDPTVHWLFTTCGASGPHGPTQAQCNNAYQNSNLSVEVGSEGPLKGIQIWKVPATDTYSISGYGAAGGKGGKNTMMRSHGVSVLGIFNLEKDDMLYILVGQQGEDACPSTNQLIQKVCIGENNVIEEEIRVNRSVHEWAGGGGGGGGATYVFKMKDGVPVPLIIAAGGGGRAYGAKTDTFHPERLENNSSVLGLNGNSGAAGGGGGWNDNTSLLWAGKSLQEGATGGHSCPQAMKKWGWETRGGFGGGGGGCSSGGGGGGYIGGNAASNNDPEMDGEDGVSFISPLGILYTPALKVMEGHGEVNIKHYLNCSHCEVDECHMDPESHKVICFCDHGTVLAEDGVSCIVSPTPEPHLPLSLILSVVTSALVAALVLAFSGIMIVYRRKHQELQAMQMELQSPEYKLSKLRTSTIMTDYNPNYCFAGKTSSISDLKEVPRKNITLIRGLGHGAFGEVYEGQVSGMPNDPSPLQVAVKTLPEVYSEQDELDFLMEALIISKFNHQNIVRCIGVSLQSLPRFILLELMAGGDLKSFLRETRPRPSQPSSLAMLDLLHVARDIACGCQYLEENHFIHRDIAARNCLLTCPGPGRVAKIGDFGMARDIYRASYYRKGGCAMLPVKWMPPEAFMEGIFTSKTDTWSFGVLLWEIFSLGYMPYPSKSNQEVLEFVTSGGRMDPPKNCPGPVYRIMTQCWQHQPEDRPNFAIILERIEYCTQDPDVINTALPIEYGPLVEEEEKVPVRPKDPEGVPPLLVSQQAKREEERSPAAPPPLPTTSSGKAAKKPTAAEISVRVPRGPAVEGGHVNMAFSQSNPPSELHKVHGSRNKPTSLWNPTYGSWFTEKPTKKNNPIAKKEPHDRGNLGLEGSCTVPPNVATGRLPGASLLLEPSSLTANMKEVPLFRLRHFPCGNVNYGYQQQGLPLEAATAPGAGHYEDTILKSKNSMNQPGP

Data set [5] addresses Aurora kinase A (Homo sapiens) (UniProt O14965). As to the kind of experiment: Binding affinity to wild-type human partial length AURKA (E122 to K401 residues) expressed in mammalian expression system assessed as residual binding level at 1 uM by Kinomescan method relative to control. A digest of the protocol:
(§3)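 Kinome-wide competition binding screen against a panel of 468 purified kinases/mutants, with the test compound at a single concentration of 1 μM. Read-out is the relative binding activity of each kinase in the presence of compound.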

Data set [6] concerns the target Cyclin-dependent kinase 4/cyclin D1 (Homo sapiens) (UniProt P11802+P24385). As to the kind of experiment: Binding affinity to wild-type human full length CDK4/cyclinD1 (M1 to E303 residues) expressed in mammalian expression system assessed as residual binding level at 1 uM by Kinomescan method relative to control. The essentials: as §1
For data set [7], the target named is Dual specificity protein kinase CLK4 (Homo sapiens) (UniProt Q9HAZ1). Nature of the data set: Binding affinity to wild-type human partial length CLK4 (R135 to K481 residues) expressed in bacterial expression system assessed as residual binding level at 1 uM by Kinomescan method relative to control. The essentials: as §3
Dual specificity protein kinase CLK4 (Homo sapiens), sequence (Q9HAZ1 whole entry, looked up, the tested form may be a part): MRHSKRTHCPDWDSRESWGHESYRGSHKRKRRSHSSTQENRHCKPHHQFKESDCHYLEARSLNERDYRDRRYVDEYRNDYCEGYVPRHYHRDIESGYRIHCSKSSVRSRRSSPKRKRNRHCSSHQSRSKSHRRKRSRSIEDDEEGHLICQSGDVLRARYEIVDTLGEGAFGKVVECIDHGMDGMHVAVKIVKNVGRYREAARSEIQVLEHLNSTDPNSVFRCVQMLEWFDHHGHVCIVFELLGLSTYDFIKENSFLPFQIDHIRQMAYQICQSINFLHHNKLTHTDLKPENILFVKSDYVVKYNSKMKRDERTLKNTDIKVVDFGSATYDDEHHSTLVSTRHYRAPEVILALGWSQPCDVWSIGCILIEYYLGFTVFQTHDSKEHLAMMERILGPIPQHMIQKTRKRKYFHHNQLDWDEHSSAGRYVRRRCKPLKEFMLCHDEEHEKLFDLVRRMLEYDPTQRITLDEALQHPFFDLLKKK
The target of data set [8] is Ephrin type-A receptor 3 (Homo sapiens) (UniProt P29320). Nature of the data set: Binding affinity to wild-type human partial length EPHA3 (D604 to K889 residues) expressed in bacterial expression system assessed as residual binding level at 1 uM by Kinomescan method relative to control. A digest of the protocol: as §3
Ephrin type-A receptor 3 (Homo sapiens), sequence (P29320 whole entry, the tested form may be a part): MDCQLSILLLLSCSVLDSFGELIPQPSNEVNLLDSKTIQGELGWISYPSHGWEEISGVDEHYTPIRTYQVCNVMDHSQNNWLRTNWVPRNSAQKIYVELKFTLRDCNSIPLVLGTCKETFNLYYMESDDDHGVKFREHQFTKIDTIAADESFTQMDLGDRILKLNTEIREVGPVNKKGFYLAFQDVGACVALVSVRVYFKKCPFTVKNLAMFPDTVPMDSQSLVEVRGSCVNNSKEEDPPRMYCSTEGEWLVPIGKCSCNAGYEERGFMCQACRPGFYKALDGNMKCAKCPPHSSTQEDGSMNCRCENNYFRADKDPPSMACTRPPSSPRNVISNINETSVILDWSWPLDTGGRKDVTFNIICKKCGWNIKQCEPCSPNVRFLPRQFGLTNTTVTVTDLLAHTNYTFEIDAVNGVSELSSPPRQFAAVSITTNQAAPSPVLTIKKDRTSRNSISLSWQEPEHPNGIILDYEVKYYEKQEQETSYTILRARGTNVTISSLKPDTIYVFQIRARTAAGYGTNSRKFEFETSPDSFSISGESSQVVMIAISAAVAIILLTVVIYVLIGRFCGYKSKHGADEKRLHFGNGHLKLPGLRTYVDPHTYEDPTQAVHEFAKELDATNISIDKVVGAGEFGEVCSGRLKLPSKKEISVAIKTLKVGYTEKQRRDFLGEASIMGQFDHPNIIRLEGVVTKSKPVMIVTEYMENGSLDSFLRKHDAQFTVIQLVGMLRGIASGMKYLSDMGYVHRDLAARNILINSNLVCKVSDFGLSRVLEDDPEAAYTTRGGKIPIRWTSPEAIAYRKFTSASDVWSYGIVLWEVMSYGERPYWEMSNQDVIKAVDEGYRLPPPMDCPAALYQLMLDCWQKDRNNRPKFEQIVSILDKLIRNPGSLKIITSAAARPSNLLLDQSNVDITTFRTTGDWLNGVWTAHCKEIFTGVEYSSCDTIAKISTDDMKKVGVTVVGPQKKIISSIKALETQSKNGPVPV
Data set [9] deals with Ephrin type-A receptor 7 (Homo sapiens) (UniProt Q15375). Nature of the data set: Binding affinity to wild-type human partial length EPHA7 (Y608 to S912 residues) expressed in bacterial expression system assessed as residual binding level at 1 uM by Kinomescan method relative to control.
Data set [10] has as its system Receptor-type tyrosine-protein kinase FLT3 (Homo sapiens), P36888 [K663Q]. Nature of the data set: Binding affinity to human partial length FLT3 K663Q mutant (V592 to Y969 residues) expressed in bacterial expression system assessed as residual binding level at 1 uM by Kinomescan method relative to control. A digest of the protocol: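 Kinome-wide single-concentration binding screen (KINOMEscan) at 1 μM against a panel of 468 purified kinases and mutants. Read-out is relative binding of each kinase compared with control. Selectivity across the panel was summarised as an S(10) score.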

Data set [11] concerns the target G protein-coupled receptor kinase 3 (Homo sapiens) (UniProt P35626). Nature of the data set: Binding affinity to wild-type human full length GRK3 (M1 to L688 residues) expressed in mammalian expression system assessed as residual binding level at 1 uM by Kinomescan method relative to control. A digest of the protocol: as §1
In data set [12] the target is Serine/threonine-protein kinase haspin (Homo sapiens) (UniProt Q8TF76). As to the kind of experiment: Binding affinity to wild-type human partial length HASPIN (I452 to K798 residues) expressed in mammalian expression system assessed as residual binding level at 1 uM by Kinomescan method relative to control. A digest of the protocol: as §3
Serine/threonine-protein kinase haspin (Homo sapiens), sequence (Q8TF76 whole entry, the tested form may be a part): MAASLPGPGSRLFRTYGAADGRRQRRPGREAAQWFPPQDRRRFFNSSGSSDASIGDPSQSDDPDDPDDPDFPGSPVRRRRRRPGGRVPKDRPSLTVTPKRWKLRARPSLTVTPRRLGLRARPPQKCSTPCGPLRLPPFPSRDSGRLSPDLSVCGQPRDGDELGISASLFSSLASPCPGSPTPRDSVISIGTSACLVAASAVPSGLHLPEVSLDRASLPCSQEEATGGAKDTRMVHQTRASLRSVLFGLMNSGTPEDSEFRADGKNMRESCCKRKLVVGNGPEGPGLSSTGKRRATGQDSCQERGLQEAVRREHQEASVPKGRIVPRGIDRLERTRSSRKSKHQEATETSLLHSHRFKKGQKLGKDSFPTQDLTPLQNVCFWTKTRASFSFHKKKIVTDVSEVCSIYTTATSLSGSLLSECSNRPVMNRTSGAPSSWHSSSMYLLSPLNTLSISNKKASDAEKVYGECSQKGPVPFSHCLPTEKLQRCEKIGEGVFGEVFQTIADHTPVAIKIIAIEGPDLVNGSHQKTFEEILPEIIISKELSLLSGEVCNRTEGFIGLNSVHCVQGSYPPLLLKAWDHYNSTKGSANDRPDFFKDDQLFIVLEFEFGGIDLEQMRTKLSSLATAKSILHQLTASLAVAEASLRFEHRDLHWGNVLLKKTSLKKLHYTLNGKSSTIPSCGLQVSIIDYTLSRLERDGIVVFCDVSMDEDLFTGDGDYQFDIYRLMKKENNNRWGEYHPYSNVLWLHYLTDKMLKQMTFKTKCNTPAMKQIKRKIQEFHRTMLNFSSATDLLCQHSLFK
The target in data set [13] is Mitogen-activated protein kinase kinase kinase 4 (Homo sapiens) (UniProt Q9Y6R4). Nature of the data set: Binding affinity to wild-type human partial length MAP3K4 (G1319 to E1608 residues) expressed in bacterial expression system assessed as residual binding level at 1 uM by Kinomescan method relative to control.
Data set [14] addresses Dual specificity mitogen-activated protein kinase kinase 7 (Homo sapiens) (UniProt O14733). Nature of the data set: Binding affinity to wild-type human full length MKK7 (M1 to R419 residues) expressed in mammalian expression system assessed as residual binding level at 1 uM by Kinomescan method relative to control. The essentials: as §2
For data set [15], the target named is Serine/threonine-protein kinase MRCK beta (Homo sapiens) (UniProt Q9Y5S2). As to the kind of experiment: Binding affinity to wild-type human partial length MRCKB (L56 to S417 residues) expressed in bacterial expression system assessed as residual binding level at 1 uM by Kinomescan method relative to control.
Data set [16] deals with Phosphatidylinositol 4-phosphate 3-kinase C2 domain-containing subunit beta (Homo sapiens) (UniProt O00750). Nature of the data set: Binding affinity to wild-type human partial length PIK3C2B (M1 to L1634 residues) expressed in mammalian expression system assessed as residual binding level at 1 uM by Kinomescan method relative to control.
Data set [17] addresses Serine/threonine-protein kinase 33 (Homo sapiens) (UniProt Q9BYT3). As to the kind of experiment: Binding affinity to wild-type human full length STK33 (M1 to L514 residues) expressed in bacterial expression system assessed as residual binding level at 1 uM by Kinomescan method relative to control. The essentials: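 KINOMEscan competition binding against 468 purified kinases/mutants, test compound at 1 µM; residual binding relative to control.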

A further data set has as its system Mus musculus. As to the kind of experiment: Toxicity in nu/nu mouse xenografted with human EOL-1 cells assessed as change in body weight at 25 to 100 mg/kg/day, ip. Type of data set: organism-based. The settings on record: in vivo. The essentials: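 Female nu/nu mice, 6 weeks old, implanted subcutaneously in the right flank with 5 million EOL-1 cells in PBS/Matrigel 1:1. At tumour size 200–400 mm³, mice randomised into groups of 6 and given daily IP doses of 25, 50 or 100 mg/kg in 0.5% methylcellulose/0.4% Tween80, or vehicle, for 14 days. Body weight measured daily and normalised to initial weight; mean ± SEM.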
(In general: Xenograft models place foreign cells or tissue in a host animal.)

A further data set has as its system EOL1. As to the kind of experiment: Antitumor activity against human EOL-1 cells xenografted in nu/nu mouse assessed as tumor growth inhibition at 25 to 100 mg/kg/day, ip. It is filed as functional, organism-based. The essentials: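 Female nu/nu mice, six weeks old; 5 million EOL-1 cells in PBS mixed 1:1 with Matrigel, injected subcutaneously in the right flank. Dosing began once tumors reached 200–400 mm3, with randomization into groups of 6. Daily IP dosing at 25.0, 50.0 or 100 mg/kg/d in 0.5% methocellulose/0.4% Tween80 in water, or vehicle alone, for 14 days. Tumor volume = (W2×L)/2, measured daily. Final tumor weights were also recorded.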

Serine/threonine-protein kinase 33 (Homo sapiens), sequence (Q9BYT3 whole entry, looked up, the tested form may be a part): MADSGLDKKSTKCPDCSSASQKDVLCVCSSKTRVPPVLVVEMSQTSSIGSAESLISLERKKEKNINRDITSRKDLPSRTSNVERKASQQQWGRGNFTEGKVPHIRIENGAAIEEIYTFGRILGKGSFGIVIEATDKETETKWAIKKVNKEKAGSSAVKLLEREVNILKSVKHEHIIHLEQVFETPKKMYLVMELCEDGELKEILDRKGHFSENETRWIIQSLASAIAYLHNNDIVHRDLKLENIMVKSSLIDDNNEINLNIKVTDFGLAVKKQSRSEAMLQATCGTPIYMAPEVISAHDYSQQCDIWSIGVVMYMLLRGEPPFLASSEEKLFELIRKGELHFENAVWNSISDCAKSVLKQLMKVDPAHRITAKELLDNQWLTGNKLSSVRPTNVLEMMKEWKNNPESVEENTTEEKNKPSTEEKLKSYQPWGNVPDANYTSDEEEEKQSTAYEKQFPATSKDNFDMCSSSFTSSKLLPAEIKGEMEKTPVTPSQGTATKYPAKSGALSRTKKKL
G protein-coupled receptor kinase 3 (Homo sapiens), sequence (P35626 whole entry, the tested form may be a part): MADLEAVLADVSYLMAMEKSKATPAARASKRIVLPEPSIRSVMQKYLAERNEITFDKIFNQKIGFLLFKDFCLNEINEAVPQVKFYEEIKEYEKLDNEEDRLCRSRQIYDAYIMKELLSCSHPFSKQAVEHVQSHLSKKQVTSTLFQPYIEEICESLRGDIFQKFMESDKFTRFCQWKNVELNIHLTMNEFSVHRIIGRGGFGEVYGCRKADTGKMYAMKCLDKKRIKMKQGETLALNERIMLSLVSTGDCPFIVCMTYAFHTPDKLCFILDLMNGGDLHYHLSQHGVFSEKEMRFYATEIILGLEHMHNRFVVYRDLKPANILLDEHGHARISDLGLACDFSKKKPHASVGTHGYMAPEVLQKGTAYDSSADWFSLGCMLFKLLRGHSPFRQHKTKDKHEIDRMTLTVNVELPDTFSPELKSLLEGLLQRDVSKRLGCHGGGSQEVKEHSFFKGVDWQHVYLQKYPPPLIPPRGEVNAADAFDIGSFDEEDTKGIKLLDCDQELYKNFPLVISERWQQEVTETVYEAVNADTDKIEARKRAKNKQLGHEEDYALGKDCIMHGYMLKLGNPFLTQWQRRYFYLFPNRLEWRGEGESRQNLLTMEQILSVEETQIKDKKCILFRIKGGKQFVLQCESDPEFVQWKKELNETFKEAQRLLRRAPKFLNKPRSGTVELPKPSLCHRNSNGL

Regarding `Cc1ccc(NC(=O)c2ccc(CN(CCN(C)C)C(=O)c3cccnc3)cc2)cc1Nc1nccc(-c2cccnc2)n1`, the Activity turned out to be 100% in data set [1]; 90% in data set [2]; 73% in data set [3]; 100% in [4]; 74% in data set [5]; 100% in data set [6]. Moreover, the Activity in data set [7] worked out at 66%; in data set [8], 89%; in [9], 100%; in data set [10], 93%; in data set [11], 98%; in data set [12], 72%. For the same compound, the Activity in data set [13] is 90%; in [14] it was 100%; in [15], 99%; in [16], 97%; in data set [17] it was 89%; in the data set with Mus musculus, “Toxic”. In the data set with EOL1, the TGI entry is “Dose-dependent effect”.
